In ChEMBL document CHEMBL5303300, “EUbOPEN Chemogenomics Library - Multiplex” (2023):
Where “and” joins values, the source holds several entries; their conditions need not be identical. Equal entries are not always repeated.

How the values were obtained:
HEK-293T = assay: Multiplex assay against HEK293T; type: toxicity, cell-based; conditions: human, number of replicates 2
How it was run: (§1)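 Tubulin, mitochondrial-mass and membrane-permeability phenotypes are per cents of healthy-nucleus cells. Cells were gated by CellPathfinder machine learning into Hoechst high-intensity objects or normal cells, normal cells into healthy, pyknosed or fragmented nuclei, and pyknosed cells into mitotic or apoptotic. Before that, live cells stained at seeding with Hoechst33342, BioTracker Green Microtubule Cytoskeleton Dye, MitoTracker Red and Annexin V Alexa Fluor 680 were imaged on a CQ1 microscope at 37°C and 5% CO2 after compound addition.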

Fibroblast = assay: Multiplex assay against human fibroblast; type: toxicity, cell-based; conditions: number of replicates 2; how it was run: as §1
[1] = 24 h, 10 µM, compound concentration 10 uM
[2] = 48 h, 1 µM, compound concentration 1 uM
[3] = 48 h, 10 µM, compound concentration 10 uM
[4] = 12 h, 1 µM, compound concentration 1 uM
[5] = 12 h, 10 µM, compound concentration 10 uM
[6] = 24 h, 1 µM, compound concentration 1 uM

Structure (SMILES): CC(C)(C)c1cnc(CSc2cnc(NC(=O)C3CCN(CC(=O)NCCOCCOCCOCCNc4cccc5c4C(=O)N(C4CCC(=O)NC4=O)C5=O)CC3)s2)o1 (centres undefined)
- Population Hoechst High Intensity Objects (%) (HEK-293T; [1]): 30% and 33%
- Population Membrane Permeable-Phenotype (%) (HEK-293T; [1]): 7% and 5%
- Population Mitochondria Different-Phenotype (%) (HEK-293T; [1]): 77% and 80%
- Population Mitotic Cells (%) (HEK-293T; [1]): 22% and 25%
- Population Normal (%) (HEK-293T; [1]): 69% and 66%
- Population Pyknosed Nuclei (%) (HEK-293T; [1]): 25% and 28%
- Population Tubulin-Different-Phenotype (%) (HEK-293T; [1]): 85%
- Total Cell Count (HEK-293T; [1]): 268 and 254
- Population Apoptotic (%) (HEK-293T; [2]): 76% and 85%
- Population Fragmented Nuclei (%) (HEK-293T; [2]): 6%
- Population Healthy Nuclei (%) (HEK-293T; [2]): 82% and 78%
- Population Hoechst High Intensity Objects (%) (HEK-293T; [2]): 11% and 17%
- Population Membrane Permeable-Phenotype (%) (HEK-293T; [2]): 3% and 0%
- Population Mitochondria Different-Phenotype (%) (HEK-293T; [2]): 52% and 59%
- Population Mitotic Cells (%) (HEK-293T; [2]): 23% and 14%
- Population Normal (%) (HEK-293T; [2]): 88% and 82%
- Population Pyknosed Nuclei (%) (HEK-293T; [2]): 11% and 15%
- Population Tubulin-Different-Phenotype (%) (HEK-293T; [2]): 64% and 63%
- Total Cell Count (HEK-293T; [2]): 294 and 328
- Population Apoptotic (%) (HEK-293T; [3]): 84% and 89%
- Population Fragmented Nuclei (%) (HEK-293T; [3]): 8% and 5%
- Population Healthy Nuclei (%) (HEK-293T; [3]): 71% and 70%
- Population Hoechst High Intensity Objects (%) (HEK-293T; [3]): 28% and 20%
- Population Membrane Permeable-Phenotype (%) (HEK-293T; [3]): 3% and 2%
- Population Mitochondria Different-Phenotype (%) (HEK-293T; [3]): 77% and 84%
- Population Mitotic Cells (%) (HEK-293T; [3]): 15% and 10%
- Population Normal (%) (HEK-293T; [3]): 71% and 79%
- Population Pyknosed Nuclei (%) (HEK-293T; [3]): 20% and 24%
- Population Tubulin-Different-Phenotype (%) (HEK-293T; [3]): 83% and 87%
- Total Cell Count (HEK-293T; [3]): 309 and 250
- Population Apoptotic (%) (Fibroblast; [4]): 44% and 47%
- Population Fragmented Nuclei (%) (Fibroblast; [4]): 8% and 7%
- Population Healthy Nuclei (%) (Fibroblast; [4]): 70% and 73%
- Population Hoechst High Intensity Objects (%) (Fibroblast; [4]): 0%
- Population Membrane Permeable-Phenotype (%) (Fibroblast; [4]): 2% and 3%
- Population Mitochondria Different-Phenotype (%) (Fibroblast; [4]): 1% and 0%
- Population Mitotic Cells (%) (Fibroblast; [4]): 55% and 52%
- Population Normal (%) (Fibroblast; [4]): 100%
- Population Pyknosed Nuclei (%) (Fibroblast; [4]): 21% and 19%
- Total Cell Count (Fibroblast; [4]): 180 and 189
- Population Apoptotic (%) (Fibroblast; [5]): 61% and 53%
- Population Fragmented Nuclei (%) (Fibroblast; [5]): 15% and 23%
- Population Healthy Nuclei (%) (Fibroblast; [5]): 47% and 50%
- Population Hoechst High Intensity Objects (%) (Fibroblast; [5]): 0%
- Population Membrane Permeable-Phenotype (%) (Fibroblast; [5]): 15% and 27%
- Population Mitochondria Different-Phenotype (%) (Fibroblast; [5]): 9% and 16%
- Population Mitotic Cells (%) (Fibroblast; [5]): 38% and 46%
- Population Normal (%) (Fibroblast; [5]): 100% and 99%
- Population Pyknosed Nuclei (%) (Fibroblast; [5]): 36% and 25%
- Population Tubulin-Different-Phenotype (%) (Fibroblast; [5]): 58% and 63%
- Total Cell Count (Fibroblast; [5]): 107 and 167
- Population Apoptotic (%) (Fibroblast; [6]): 51% and 77%
- Population Fragmented Nuclei (%) (Fibroblast; [6]): 7% and 16%
- Population Healthy Nuclei (%) (Fibroblast; [6]): 71% and 63%
- Population Hoechst High Intensity Objects (%) (Fibroblast; [6]): 0% and 1%
- Population Membrane Permeable-Phenotype (%) (Fibroblast; [6]): 5% and 7%
- Population Mitochondria Different-Phenotype (%) (Fibroblast; [6]): 7% and 1%
- Population Mitotic Cells (%) (Fibroblast; [6]): 48% and 22%
- Population Normal (%) (Fibroblast; [6]): 100% and 98%
- Population Pyknosed Nuclei (%) (Fibroblast; [6]): 21% and 19%
- Population Tubulin-Different-Phenotype (%) (Fibroblast; [6]): 25% and 17%
- Total Cell Count (Fibroblast; [6]): 180 and 184
- Population Apoptotic (%) (Fibroblast; [1]): 71% and 72%
- Population Fragmented Nuclei (%) (Fibroblast; [1]): 17% and 21%
- Population Healthy Nuclei (%) (Fibroblast; [1]): 50% and 53%
- Population Hoechst High Intensity Objects (%) (Fibroblast; [1]): 0%
- Population Membrane Permeable-Phenotype (%) (Fibroblast; [1]): 14% and 13%
- Population Mitochondria Different-Phenotype (%) (Fibroblast; [1]): 28% and 21%
- Population Mitotic Cells (%) (Fibroblast; [1]): 28% and 27%
- Population Normal (%) (Fibroblast; [1]): 100% and 99%
- Population Pyknosed Nuclei (%) (Fibroblast; [1]): 31% and 24%
- Population Tubulin-Different-Phenotype (%) (Fibroblast; [1]): 56% and 58%
- Total Cell Count (Fibroblast; [1]): 112 and 153
- Population Apoptotic (%) (Fibroblast; [2]): 62% and 71%
- Population Fragmented Nuclei (%) (Fibroblast; [2]): 8% and 9%
- Population Healthy Nuclei (%) (Fibroblast; [2]): 58% and 63%
- Population Hoechst High Intensity Objects (%) (Fibroblast; [2]): 0%
- Population Membrane Permeable-Phenotype (%) (Fibroblast; [2]): 16% and 8%
- Population Mitochondria Different-Phenotype (%) (Fibroblast; [2]): 7% and 0%
- Population Mitotic Cells (%) (Fibroblast; [2]): 37% and 28%
- Population Normal (%) (Fibroblast; [2]): 100%
- Population Pyknosed Nuclei (%) (Fibroblast; [2]): 32% and 27%
- Population Tubulin-Different-Phenotype (%) (Fibroblast; [2]): 34% and 15%
- Total Cell Count (Fibroblast; [2]): 178 and 166
- Population Apoptotic (%) (Fibroblast; [3]): 83% and 78%
- Population Fragmented Nuclei (%) (Fibroblast; [3]): 18% and 26%
- Population Healthy Nuclei (%) (Fibroblast; [3]): 45% and 50%
- Population Hoechst High Intensity Objects (%) (Fibroblast; [3]): 0%
- Population Membrane Permeable-Phenotype (%) (Fibroblast; [3]): 9% and 13%
- Population Mitotic Cells (%) (Fibroblast; [3]): 16% and 21%
- Population Normal (%) (Fibroblast; [3]): 100% and 99%
- Population Pyknosed Nuclei (%) (Fibroblast; [3]): 36% and 23%
- Population Tubulin-Different-Phenotype (%) (Fibroblast; [3]): 44% and 63%
- Total Cell Count (Fibroblast; [3]): 115 and 158
